Assay results taken from ChEMBL document CHEMBL1129970, “Biologically active conformer of the effector region of human C5a and modulatory effects of N-terminal receptor binding determinants on activity” (J Med Chem, 1997).
One block for each molecule: values may come before it. Peptide text beside a SMILES is read from it.

Experiments:
Homo sapiens [1] = species: Homo sapiens; experiment: Log potency ratio [pD2(C5a)-pD2(peptide)] was determined in human polymorphonuclear cells (PMN) (n=5); type: functional
In short: (§1)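 Human PMNs pretreated with cytochalasin B (5 μg/mL, 10 min, 37 °C), then 10⁶ cells stimulated for 60 min at 37 °C. β-Glucuronidase in the supernatant is assayed with 0.01 M p-nitrophenyl β-D-glucuronide (0.1 M acetate, pH 4, 18 h) in triplicate. Reaction stopped with glycine pH 10 and read at 415 nm. pD2 is taken from dose–response curves against the C5a EC50. Efficacy is given relative to C5a maximum (100%).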

[2] = (§2) Ratio of concentration agonist potency (EC50) to concentration inhibiting [125I]C5a binding (n=3)
In short: (§3)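 Competition binding on freshly isolated intact human PMNs (0.25 × 10⁶) with 20 pM [¹²⁵I]C5a plus unlabeled C5a or peptide. Buffer is 50 mM HEPES, 1 mM CaCl₂, 5 mM MgCl₂, 0.5% BSA. Incubation 60 min at 4 °C, then filtration, ice-cold washes and gamma counting, triplicates. Nonspecific binding defined with 1 mM peptide or 100 nM C5a. Relative affinity = antilog[−(log IC50 C5a − log IC50 peptide)] × 100. The potency/binding ratio is EC50 divided by the binding IC50.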

[3] = Selectivity of peptide was determined from antilog[pD2(fetal artery)-pD2 (PMN enzyme release)] (n=35); type: functional
In short: (§4)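 Selectivity = antilog[pD2(fetal artery) − pD2(PMN β-glucuronidase release)]. pD2 values come from full dose–response curves in each assay, each generated alongside C5a.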

Homo sapiens [4] = species: Homo sapiens; experiment: Tested for the ability to stimulate beta-glucuronidase release from human polymorphonuclear cells (PMN) (n=5); type: functional; in short: as §1
Homo sapiens [5] = species: Homo sapiens; experiment: Spasmogenic activity was measured by the ability to induce smooth muscle contraction in human fetal artery; type: functional, Muscle tissue
In short: (§5)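 Human fetal artery smooth muscle contraction; full dose–response curves for recombinant human C5a or each peptide in the same tissue preparation. EC50 is the concentration giving 50% of the maximal response, read relative to the C5a maximum. pD2 = −log EC50 (M), averaged per peptide ± SE. Log potency ratio pD2(C5a) − pD2(peptide) is computed within each experiment. Relative potency = antilog(−Δ) × 100.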

Homo sapiens [6] = species: Homo sapiens; experiment: Effective concentration to induce smooth muscle contraction in human fetal artery; type: functional; details: Muscle tissue; in short: as §5
Homo sapiens [7] = species: Homo sapiens; experiment: Relative potency of peptide to stimulate beta-glucuronidase release from human polymorphonuclear cells (PMN) (n=5); type: functional; in short: as §1
Homo sapiens [8] = species: Homo sapiens; experiment: Log potency ratio [pD2(C5a)-pD2(peptide)] was determined in human fetal artery; type: functional; in short: as §5
Homo sapiens [9] = species: Homo sapiens; experiment: Relative affinity for PMN receptor (n=3); type: functional; in short: as §3
Homo sapiens [10] = species: Homo sapiens; experiment: Effective concentration to stimulate beta-glucuronidase release from human polymorphonuclear cells (PMN) (n=5); type: functional; in short: as §1
Homo sapiens [11] = species: Homo sapiens; experiment: Relative potency of peptide for human fetal artery was determined; type: functional; in short: as §5
Homo sapiens [12] = species: Homo sapiens; experiment: Maximum efficacy relative to C5a (100%) for human polymorphonuclear cells (PMN) was determined (n=5); type: functional; in short: as §1
Homo sapiens [13] = species: Homo sapiens; experiment: Tested for inhibition of binding of [125I]-C5a to intact human polymorphonuclear cells (PMN) (n=3); type: functional; in short: as §3
Homo sapiens [14] = species: Homo sapiens; experiment: Effective concentration to stimulate beta-glucuronidase release from human polymorphonuclear cells (PMN) (n=3); type: functional; in short: as §1
Homo sapiens [15] = species: Homo sapiens; experiment: Maximum efficacy relative to C5a (100%) for human polymorphonuclear cells (PMN) was determined (n=3); type: functional; in short: as §1
[16] = Selectivity of peptide was determined from antilog[pD2(fetal artery)-pD2 (PMN enzyme release)] (n=12); type: functional; in short: as §4
Homo sapiens [17] = species: Homo sapiens; experiment: Log potency ratio [pD2(C5a)-pD2(peptide)] was determined in human polymorphonuclear cells (PMN) (n=3); type: functional; in short: as §1
Homo sapiens [18] = species: Homo sapiens; experiment: Tested for the ability to stimulate beta-glucuronidase release from human polymorphonuclear cells (PMN) (n=3); type: functional; in short: as §1
Homo sapiens [19] = species: Homo sapiens; experiment: Relative potency of peptide to stimulate beta-glucuronidase release from human polymorphonuclear cells (PMN) (n=3); type: functional; in short: as §1
Homo sapiens [20] = species: Homo sapiens; experiment: Relative potency of peptide to stimulate beta-glucuronidase release from human polymorphonuclear cells (PMN) (n=6); type: functional; in short: as §1
Homo sapiens [21] = species: Homo sapiens; experiment: Maximum efficacy relative to C5a (100%) for human polymorphonuclear cells (PMN) was determined (n=6); type: functional; in short: as §1
Homo sapiens [22] = species: Homo sapiens; experiment: Tested for inhibition of binding of [125I]C5a to intact human polymorphonuclear cells (PMN) (n=3); type: functional; in short: as §3
Homo sapiens [23] = species: Homo sapiens; experiment: Selectivity of peptide was determined from antilog [pD2(fetal artery)-pD2 (PMN enzyme release)] (n=28); type: functional; in short: as §4
Homo sapiens [24] = species: Homo sapiens; experiment: Tested for the ability to stimulate beta-glucuronidase release from human polymorphonuclear cells (PMN) (n=6); type: functional; in short: as §1
Homo sapiens [25] = species: Homo sapiens; experiment: Effective concentration to stimulate beta-glucuronidase release from human polymorphonuclear cells (PMN) (n=6); type: functional; in short: as §1
Homo sapiens [26] = species: Homo sapiens; experiment: as §2; type: functional; in short: as §3
Homo sapiens [27] = species: Homo sapiens; experiment: Log potency ratio [log IC50(C5a)-log IC50(peptide)] was determined in human polymorphonuclear cells (PMN) (n=3); type: functional; in short: as §3
Homo sapiens [28] = species: Homo sapiens; experiment: Log potency ratio [pD2(C5a)-pD2(peptide)] was determined in human polymorphonuclear cells (PMN) (n=6); type: functional; in short: as §1
Homo sapiens [29] = species: Homo sapiens; experiment: Log potency ratio [pD2(C5a)-pD2(peptide)] was determined in human polymorphonuclear cells (PMN) (n=4); type: functional; in short: as §1
Homo sapiens [30] = species: Homo sapiens; experiment: Tested for the ability to stimulate beta-glucuronidase release from human polymorphonuclear cells (PMN) (n=4); type: functional; in short: as §1
[31] = Selectivity of peptide was determined from antilog[pD2(fetal artery)-pD2 (PMN enzyme release)] (n=8); type: functional; in short: as §4
Homo sapiens [32] = species: Homo sapiens; experiment: Relative potency of peptide to stimulate beta-glucuronidase release from human polymorphonuclear cells (PMN) (n=4); type: functional; in short: as §1
Homo sapiens [33] = species: Homo sapiens; experiment: Maximum efficacy relative to C5a (100%) for human polymorphonuclear cells (PMN) was determined (n=4); type: functional; in short: as §1

Structure (SMILES): CSCC[C@H](NC(=O)[C@@H]1CCCN1C(=O)[C@H](CCCCN)NC(=O)[C@H](Cc1ccccc1)NC(=O)[C@H](CO)NC(=O)[C@H](Cc1ccc(O)cc1)NC(=O)CCCCCNC(=O)[C@@H](N)CCCCN)C(=O)N1CCC[C@H]1C(=O)N[C@@H](CC(C)C)C(=O)N[C@H](C)C(=O)N[C@@H](CCCN=C(N)N)C(=O)O [listing 1 of 2 here]
EC50 (Homo sapiens [14]): 4.3 µM
EC50 (Homo sapiens [6]): 0.09 µM

Structure (SMILES): CSCC[C@H](NC(=O)[C@@H]1CCCN1C(=O)[C@H](CCCCN)NC(=O)[C@H](Cc1ccccc1)NC(=O)[C@H](CO)NC(=O)[C@H](Cc1ccc(O)cc1)NC(=O)CCCCCNC(=O)[C@@H](N)CCCCN)C(=O)N1CCC[C@H]1C(=O)N[C@@H](CC(C)C)C(=O)N[C@H](C)C(=O)N[C@@H](CCCN=C(N)N)C(=O)O [listing 2 of 2 here]
C5a max (Homo sapiens [15]): 145%
pD2 (Homo sapiens [5]): 7.14
Mean log concentration ratio (Homo sapiens [8]): 0.84
Selectivity [16]: 59
Mean log concentration ratio (Homo sapiens [17]): 1.93
Potency (Homo sapiens [11]): 14%
pD2 (Homo sapiens [18]): 5.37
Potency (Homo sapiens [19]): 1.2%

Structure (SMILES): CSCC[C@H](NC(=O)[C@@H]1CCCN1C(=O)[C@H](CCCCN)NC(=O)[C@H](Cc1ccccc1)NC(=O)[C@H](CO)NC(=O)[C@H](Cc1ccc(O)cc1)NC(C)=O)C(=O)N1CCC[C@H]1C(=O)N[C@@H](CC(C)C)C(=O)N[C@H](C)C(=O)N[C@@H](CCCN=C(N)N)C(=O)O
Mean log concentration ratio (Homo sapiens [29]): 2.44
pD2 (Homo sapiens [30]): 5.03
pD2 (Homo sapiens [5]): 6.98
Selectivity [31]: 89
Mean log concentration ratio (Homo sapiens [8]): 0.74
Potency (Homo sapiens [32]): 0.4%
C5a max (Homo sapiens [33]): 148%
Potency (Homo sapiens [11]): 9.6%

Continued, in another order:

Ratio [2]: 72
EC50 (Homo sapiens [6]): 9.6 µM
EC50 (Homo sapiens [10]): 92 µM
IC50 (Homo sapiens [13]): 1.3 µM
Structure (SMILES): CSCC[C@H](NC(=O)[C@H](CC(=O)O)NC(=O)[C@H](CCCCN)NC(=O)[C@H](Cc1ccccc1)NC(=O)[C@H](CO)NC(=O)[C@@H](N)Cc1ccc(O)cc1)C(=O)N[C@@H](CCC(N)=O)C(=O)N[C@@H](CC(C)C)C(=O)NCC(=O)N[C@@H](CCCN=C(N)N)C(=O)O (H-YSFKDMQLGR-OH)
Mean log concentration ratio (Homo sapiens [1]): 3.42
Selectivity [3]: 8.3
pD2 (Homo sapiens [4]): 4.04
pD2 (Homo sapiens [5]): 4.96
Potency (Homo sapiens [7]): 0.04%
Mean log concentration ratio (Homo sapiens [8]): 3
C5a affinity (Homo sapiens [9]): 0.022%
Potency (Homo sapiens [11]): 0.1%
C5a max (Homo sapiens [12]): 87%

EC50 (Homo sapiens [6]): 0.5 µM
IC50 (Homo sapiens [22]): 3.7 µM
EC50 (Homo sapiens [25]): 72 µM
Structure (SMILES): CSCC[C@H](NC(=O)[C@H](CC(=O)O)NC(=O)[C@H](CCCCN)NC(=O)[C@H](Cc1ccccc1)NC(=O)[C@H](CO)NC(=O)[C@@H](N)Cc1ccc(O)cc1)C(=O)N1CCC[C@H]1C(=O)N[C@@H](CC(C)C)C(=O)N[C@H](C)C(=O)N[C@@H](CCCN=C(N)N)C(=O)O
Potency (Homo sapiens [20]): 0.04%
pD2 (Homo sapiens [5]): 6.32
Mean log concentration ratio (Homo sapiens [8]): 1.66
C5a affinity (Homo sapiens [9]): 0.007%
C5a max (Homo sapiens [21]): 174%
Selectivity (Homo sapiens [23]): 151
pD2 (Homo sapiens [24]): 4.14
Ratio (Homo sapiens [26]): 19
Potency (Homo sapiens [11]): 2.2%
Mean log concentration ratio (Homo sapiens [27]): 4.13
Mean log concentration ratio (Homo sapiens [28]): 3.35
